Measured values published in ChEMBL document CHEMBL1799961, “N-Acylhydrazones as inhibitors of PDE10A” (Bioorg Med Chem Lett, 2011).
pIC50: −log10 of the molar value. Active and inactive are the calls of the source. No cut-off for these calls is given here.

Experiments:
[1] = biological target: T1, cAMP and cAMP-inhibited cGMP 3',5'-cyclic phosphodiesterase 10A (Mus musculus, UniProt Q8CA95); assay: Inhibition of mouse PDE10A assessed as inhibition of hydrolysis of [3H]cGMP to [3H]GMP after 20 mins by scintillation counting
T1 sequence (Q8CA95 whole entry): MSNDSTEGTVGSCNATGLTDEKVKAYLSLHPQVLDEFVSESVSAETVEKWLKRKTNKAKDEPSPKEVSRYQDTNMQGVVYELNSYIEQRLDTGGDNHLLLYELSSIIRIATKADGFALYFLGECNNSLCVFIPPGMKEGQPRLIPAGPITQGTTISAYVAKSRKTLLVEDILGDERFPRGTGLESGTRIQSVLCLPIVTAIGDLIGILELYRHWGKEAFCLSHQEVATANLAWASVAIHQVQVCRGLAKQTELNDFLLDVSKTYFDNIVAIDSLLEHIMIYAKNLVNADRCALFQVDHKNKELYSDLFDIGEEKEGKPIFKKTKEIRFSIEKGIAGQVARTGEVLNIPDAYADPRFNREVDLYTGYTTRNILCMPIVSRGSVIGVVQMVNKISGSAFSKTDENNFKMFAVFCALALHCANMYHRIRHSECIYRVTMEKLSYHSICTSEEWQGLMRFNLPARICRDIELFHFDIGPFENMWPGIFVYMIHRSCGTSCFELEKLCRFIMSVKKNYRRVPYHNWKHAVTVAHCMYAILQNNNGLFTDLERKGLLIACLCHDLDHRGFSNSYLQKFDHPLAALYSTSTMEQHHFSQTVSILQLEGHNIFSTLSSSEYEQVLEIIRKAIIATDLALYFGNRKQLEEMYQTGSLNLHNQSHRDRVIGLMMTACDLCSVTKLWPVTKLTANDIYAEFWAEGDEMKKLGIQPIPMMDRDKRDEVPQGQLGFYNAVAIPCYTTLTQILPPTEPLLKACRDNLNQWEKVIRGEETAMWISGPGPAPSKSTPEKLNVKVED
Procedure, shortened: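 Reaction was started with mouse PDE10 (25 ng/ml final) and run 20 min at 30 °C. Stopped with yttrium silicate SPA beads, scintillation counted 1–2 h later. IC50 from curve fitting.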

[2] = Volume of distribution at steady state in rat at 4 mg/kg, iv; format: ADME, organism-based; set-up: dose 4 mg/kg, route intravenous; conditions: in vivo, read-out: Vdss
Procedure, shortened: (§1)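 Rat pharmacokinetics, dosed iv at 4 mg/kg and po at 9 mg/kg.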

[3] = Oral bioavailability in rat at 9 mg/kg; format: ADME, organism-based; conditions: in vivo; procedure, shortened: as §1
Mus musculus [4] = species on record: Mus musculus; assay: Selectivity ratio of IC50 for mouse PDE7A to IC50 for mouse PDE10A
Procedure, shortened: (§2)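 Reaction started by adding enzyme (mouse PDE10 at 25 ng/ml final); 20 min at 30 °C. Stopped with yttrium silicate SPA beads, scintillation read 1–2 h later. IC50s from curve fits; ratio of other-PDE IC50 to PDE10A IC50.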

Mus musculus [5] = species on record: Mus musculus; assay: Selectivity ratio of IC50 for mouse PDE8A to IC50 for mouse PDE10A; procedure, shortened: as §2
Mus musculus [6] = assay: Behavioral effect in mouse assessed as reduction in conditioned avoidance response at 10 to 30 mg/kg, ip administered 20 mins prior testing; format: functional, organism-based
Procedure, shortened: (§3)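 Mice trained in a shuttle-box to avoid foot-shock after a conditional stimulus, until at least 25 avoidances in 30 trials. Dosing was ip in 30 mM H3PO4, 0.2% tween 80, 5% DMSO, 20 min before testing; controls got vehicle. Eight mice per group. Paired-sample t-test compared each animal with its vehicle-injected performance on the previous day.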

Mus musculus [7] = species on record: Mus musculus; assay: Selectivity ratio of IC50 for mouse PDE9A to IC50 for mouse PDE10A; procedure, shortened: as §2
Mus musculus [8] = assay: Behavioral effect in ip dosed mouse assessed as reduction in conditioned avoidance response compound administered 20 mins prior testing; format: functional, organism-based; procedure, shortened: as §3
Mus musculus [9] = assay: Antipsychotic activity in mouse assessed as inhibition of PCP-induced hyperlocomotion at 20 mg/kg, ip administered 20 mins prior testing; format: functional, organism-based; set-up: dose 20 mg/kg
Procedure, shortened: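 PCP-induced hyperlocomotion in mice: 20 mg/kg ip in 30 mM H3PO4, 0.2% tween 80, 5% DMSO, dosed 20 min before testing; PCP given ip 10 min before testing. Controls got vehicle. Normal activity range 500–1000. Eight mice per group; t-test for each interval.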

Mus musculus [10] = species on record: Mus musculus; assay: Selectivity ratio of IC50 for mouse PDE3A to IC50 for mouse PDE10A; procedure, shortened: as §2
Mus musculus [11] = species on record: Mus musculus; assay: Selectivity ratio of IC50 for mouse PDE4A to IC50 for mouse PDE10A; procedure, shortened: as §2
[12] = Clearance in rat at 4 mg/kg, iv; format: ADME, organism-based; set-up: dose 4 mg/kg, route intravenous; conditions: in vivo; procedure, shortened: as §1
Mus musculus [13] = species on record: Mus musculus; assay: Selectivity ratio of IC50 for mouse PDE1A to IC50 for mouse PDE10A; procedure, shortened: as §2
[14] = Cmax in rat at 9 mg/kg, po; format: ADME, organism-based; set-up: dose 9 mg/kg, route oral; conditions: in vivo; procedure, shortened: as §1
Mus musculus [15] = species on record: Mus musculus; assay: Selectivity ratio of IC50 for mouse PDE2A to IC50 for mouse PDE10A; procedure, shortened: as §2
Mus musculus [16] = species on record: Mus musculus; assay: Selectivity ratio of IC50 for mouse PDE5A to IC50 for mouse PDE10A; procedure, shortened: as §2
[17] = Tmax in rat at 9 mg/kg, po; format: ADME, organism-based; set-up: dose 9 mg/kg, route oral; conditions: in vivo; procedure, shortened: as §1
[18] = Half life in rat at 4 mg/kg, iv; format: ADME, organism-based; set-up: dose 4 mg/kg, route intravenous; conditions: in vivo; procedure, shortened: as §1
Mus musculus [19] = species on record: Mus musculus; assay: Selectivity ratio of IC50 for mouse PDE11A to IC50 for mouse PDE10A; procedure, shortened: as §2

Row | SMILES | pIC50 [1] | other results
1 | COc1ccc(/C=N/NC(=O)CNc2cc(C)nc3ccccc23)cc1OC | 5.10 | –
2 | COc1ccc(/C=N/NC(=O)CSc2cc(C)nc3ccccc23)cc1Cl | 6.66 | –
3 | COc1cc(/C=N/NC(=O)CSc2ccc3ccccc3n2)cc(OC)c1OC | 6.85 | –
4 | COc1cc(/C=N/NC(=O)CSc2cc(C)nc3ccccc23)ccc1C#N | 6.80 | –
5 | COc1cc(F)c(/C=N/NC(=O)CSc2cc(C)nc3ccccc23)cc1OC | 6.72 | –
6 | COc1cc(/C=N/NC(=O)CSc2ccc(OC(F)(F)F)cc2)cc(OC)c1OC | 6.07 | –
7 | COc1cc(/C=N/NC(=O)CSc2ccncn2)cc(OC)c1OC | 5.97 | –
8 | Cc1cc(SCC(=O)N/N=C/c2ccc(OC(F)F)c(OC(F)F)c2)c2ccccc2n1 | 6.51 | –
9 | COc1cc(/C=N/NC(=O)CSc2ccc(-c3ccccc3)cc2)cc(OC)c1OC | 6.59 | –
10 | COc1cc(/C=N/NC(=O)CSc2ccc([N+](=O)[O-])c3ccccc23)cc(OC)c1OC | 7.00 | –
11 | COc1cc(/C=N/NC(=O)CSc2cccc3cccnc23)cc(OC)c1OC | 6.72 | –
12 | COc1ccc(/C(C)=N/NC(=O)CSc2cc(C)nc3ccccc23)cc1OC | 6.74 | –
13 | COc1ccc(/C=N/NC(=O)CSc2cc(C)nc3ccccc23)cc1OC(C)C | 6.18 | –
14 | COc1ccc(/C=N/NC(=O)CSc2cc(C)nc3ccccc23)cc1OC(F)(F)F | 5.77 | –
15 | COc1ccc(/C=N/NC(=O)COc2cc(C)nc3ccccc23)cc1OC | 5.80 | –
16 | COc1cc(/C=N/NC(=O)CSc2cc(C)nc3ccccc23)ccc1F | 6.72 | –
17 | COc1cc(/C=N/NC(=O)CN(C)c2cc(C)nc3ccccc23)cc(OC)c1OC | 6.44 | –
18 | COc1cc(/C=N/NC(=O)CSc2cc(C)nc3ccccc23)ccc1C(F)(F)F | 6.60 | –
19 | CCOc1cc(/C=N/NC(=O)CSc2cc(C)nc3ccccc23)ccc1OC | 6.59 | –
20 | COc1ccc(/C=N/NC(=O)CSc2cc(C)nc3ccccc23)cc1C(F)(F)F | 6.38 | –
21 | COc1ccc(/C=N/NC(=O)CSc2cc(C)nc3ccccc23)cc1F | 6.21 | –
22 | COc1ccc(/C=N/NC(=O)CSc2cc(C)nc3ccccc23)c(Cl)c1OC | 5.34 | –
23 | COc1cc(Cl)c(/C=N/NC(=O)CSc2cc(C)nc3ccccc23)cc1OC | 6.70 | –
24 | COc1ccc(/C=N/NC(=O)CSc2cc(C)nc3ccccc23)c(Br)c1OC | 5.32 | –
25 | COc1ccc(/C=N/NC(=O)CSc2cc(C)nc3ccccc23)cc1 | 5.85 | –
26 | COc1cc(/C=N/NC(=O)CSc2cc(C)nc3ccccc23)cc(OC)c1 | 6.82 | –
27 | COc1cc(/C=N/NC(=O)CSc2ccncc2)cc(OC)c1OC | 6.26 | –
28 | COc1cccc(/C=N/NC(=O)CSc2cc(C)nc3ccccc23)c1 | 5.92 | –
29 | COc1ccccc1SCC(=O)N/N=C/c1cc(OC)c(OC)c(OC)c1 | 6.18 | –

Continued by rising pIC50 [1], values first:

Row | pIC50 [1] | SMILES | other results
30 | 7.00 | COc1cc(/C=N/NC(=O)CSc2cc(C)nc3ccccc23)ccc1C | –
31 | 7.03 | COc1cc(/C=N/NC(=O)CSc2cc(C)nc3ccccc23)ccc1Br | –
32 | 7.06 | COc1cc(/C=N/NC(=O)CSc2cc(C)nc3ccccc23)ccc1Cl | –
33 | 7.11 | COc1cc(Br)c(/C=N/NC(=O)CSc2cc(C)nc3ccccc23)cc1OC | –
34 | 7.29 | COc1cc(/C=N/NC(=O)CSc2cc(C)nc3ccccc23)cc(F)c1OC | –
35 | 7.31 | COc1ccc(/C=N/NC(=O)CSc2cc(C)nc3ccccc23)cc1OC | –
36 | 7.35 | COc1cc(/C=N/NC(=O)CSc2cc(C)nc3ccccc23)cc(Cl)c1OC | –
37 | 7.52 | COc1cc(/C=N/NC(=O)CSc2cc(C)nc3ccccc23)cc(Br)c1OC | –
38 | 7.55 | COc1cc(/C=N/NC(=O)CSc2ccnc3cc(Cl)ccc23)cc(OC)c1OC | –
39 | 7.59 | COc1cc(/C=N/N(C)C(=O)CSc2cc(C)nc3ccccc23)cc(OC)c1OC | –
40 | 7.62 | COc1cc(/C=N/NC(=O)CSc2ccnc3ccccc23)cc(OC)c1OC | –
41 | 7.85 | COc1cc(/C=N/NC(=O)CSc2cc(C)nc3ccccc23)cc(OC)c1C#N | –
42 | 7.96 | COc1cc(/C=N/NC(=O)CSc2cc(C)nc3ccccc23)cc(C#N)c1OC | –
43 | 8.00 | COc1cc(/C=N/NC(=O)CSc2cc(C)nc3ccccc23)cc(OC)c1OC | –
44 | 8.10 | COc1ccc2nc(C)cc(SCC(=O)N/N=C/c3cc(OC)c(OC)c(OC)c3)c2c1 | Vd [2]: 17.4 L/kg; bioavailability [3]: 21%; Ratio IC50 (Mus musculus [4]): > 110; Ratio IC50 (Mus musculus [5]): > 110; Activity (Mus musculus [6]): Active; Ratio IC50 (Mus musculus [7]): > 110; Activity (Mus musculus [8]): Dose-dependent effect; inhibition (Mus musculus [9]): Active; Ratio IC50 (Mus musculus [10]): > 110; Ratio IC50 (Mus musculus [11]): > 110; clearance [12]: 55 mL/min/kg; Ratio IC50 (Mus musculus [13]): > 110; Cmax [14]: 539 ng/mL; Ratio IC50 (Mus musculus [15]): > 110; Ratio IC50 (Mus musculus [16]): > 110; Tmax [17]: 0.25 h; half-life [18]: 11.3 h; Ratio IC50 (Mus musculus [19]): > 110
45 | 8.32 | COc1cc(/C=N/NC(=O)CSc2cc(C)nc3ccccc23)cc(OC)c1Br | –
